Assay results published in ChEMBL document CHEMBL3286281, “Amino derivatives of glycyrrhetinic acid as potential inhibitors of cholinesterases” (Bioorg Med Chem, 2014).

What was measured:
Acetylcholinesterase = Acetylcholinesterase (Electrophorus electricus, UniProt O42275); assay: Inhibition of Electrophorus electricus AChE using acetylthiocholine iodide as substrate after 20 mins measured for 1 min interval for 30 mins by Ellman's method
[1] = Selectivity ratio of Ki for Electrophorus electricus AChE to Ki for equine serum BChE
In short: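 Ki from Ellman kinetics at pH 8.0 and 30 °C after 20 min enzyme–inhibitor–DTNB preincubation. Inhibitor at several concentrations plus a water blank; ATChI or BTChI at 0.9375, 0.625, 0.325 and 0.1875 mM. A415 read every 1 min for 30 min, in triplicate. Ki from Lineweaver-Burk, Dixon and Cornish-Bowden plots; F = Ki(AChE)/Ki(BChE).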

Cholinesterase = Cholinesterase (Equus caballus, UniProt P81908); assay: Inhibition of equine serum BChE using butyrylthiocholine iodide as substrate after 20 mins measured for 1 min interval for 30 mins by Ellman's method
Cholinesterase, sequence (P81908 whole entry): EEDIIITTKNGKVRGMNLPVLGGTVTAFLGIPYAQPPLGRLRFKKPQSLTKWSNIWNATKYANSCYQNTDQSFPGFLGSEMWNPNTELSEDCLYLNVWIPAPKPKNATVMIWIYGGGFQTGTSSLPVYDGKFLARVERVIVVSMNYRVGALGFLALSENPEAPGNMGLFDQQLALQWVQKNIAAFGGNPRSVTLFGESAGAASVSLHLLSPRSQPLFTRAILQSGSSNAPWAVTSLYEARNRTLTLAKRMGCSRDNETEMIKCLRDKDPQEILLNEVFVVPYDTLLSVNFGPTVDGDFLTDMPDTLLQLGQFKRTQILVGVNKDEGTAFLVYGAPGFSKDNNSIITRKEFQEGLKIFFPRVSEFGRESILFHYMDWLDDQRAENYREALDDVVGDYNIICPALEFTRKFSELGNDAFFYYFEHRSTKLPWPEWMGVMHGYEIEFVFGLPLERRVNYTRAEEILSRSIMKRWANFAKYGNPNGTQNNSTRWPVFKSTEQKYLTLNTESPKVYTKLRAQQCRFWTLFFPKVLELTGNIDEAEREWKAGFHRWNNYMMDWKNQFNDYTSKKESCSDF

[2] = Solubility of the compound; assay type: physicochemical

Acetylcholinesterase, sequence (O42275 whole entry): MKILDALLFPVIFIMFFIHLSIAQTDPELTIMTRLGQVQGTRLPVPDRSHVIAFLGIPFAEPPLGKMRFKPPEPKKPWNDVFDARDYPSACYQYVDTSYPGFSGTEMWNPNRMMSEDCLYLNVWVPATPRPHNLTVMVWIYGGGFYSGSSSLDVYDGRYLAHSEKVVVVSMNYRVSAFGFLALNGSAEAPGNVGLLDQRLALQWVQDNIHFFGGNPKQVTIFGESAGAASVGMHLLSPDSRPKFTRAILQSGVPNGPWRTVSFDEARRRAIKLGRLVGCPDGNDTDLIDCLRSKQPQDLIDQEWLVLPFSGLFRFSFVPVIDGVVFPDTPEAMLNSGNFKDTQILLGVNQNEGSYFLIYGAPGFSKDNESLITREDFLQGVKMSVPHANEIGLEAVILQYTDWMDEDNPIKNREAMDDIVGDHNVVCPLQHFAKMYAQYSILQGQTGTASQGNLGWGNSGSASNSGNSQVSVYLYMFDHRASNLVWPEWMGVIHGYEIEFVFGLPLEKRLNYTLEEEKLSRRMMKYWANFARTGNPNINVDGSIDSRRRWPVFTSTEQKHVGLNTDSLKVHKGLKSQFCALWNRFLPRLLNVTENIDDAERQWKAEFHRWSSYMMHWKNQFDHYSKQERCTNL

| Structure (SMILES) | Ki (Acetylcholinesterase) [µM] | Ratio Ki [1] | Ki (Cholinesterase) [µM] | solubility [2] |
| --- | --- | --- | --- | --- |
| CNCC(=O)O[C@H]1CC[C@]2(C)[C@H]3C(=O)C=C4[C@@H]5C[C@@](C)(C(=O)OC)CC[C@]5(C)CC[C@@]4(C)[C@]3(C)CC[C@H]2C1(C)C | 20.4 | < 0.21 | > 100 | – |
| COC(=O)[C@@]1(C)CC[C@]2(C)CC[C@]3(C)C(=CC(=O)[C@@H]4[C@@]5(C)CC[C@H](OC(=O)[C@H](C)N)C(C)(C)[C@@H]5CC[C@]43C)[C@@H]2C1 [listing 1 of 2 here] | – | < 0.21 | – | – |
| COC(=O)[C@@]1(C)CC[C@]2(C)CC[C@]3(C)C(=CC(=O)[C@@H]4[C@@]5(C)CC[C@H](OC(=O)[C@@H](N)CC(=O)O)C(C)(C)[C@@H]5CC[C@]43C)[C@@H]2C1 | 16.2 | < 0.16 | > 100 | – |
| COC(=O)[C@@]1(C)CC[C@]2(C)CC[C@]3(C)C(=CC(=O)[C@@H]4[C@@]5(C)CC[C@H](OC(=O)[C@@H](N)CC(=O)OCc6ccccc6)C(C)(C)[C@@H]5CC[C@]43C)[C@@H]2C1 | 28.1 | < 0.28 | > 100 | – |
| COC(=O)[C@@]1(C)CC[C@]2(C)CC[C@]3(C)C(=CC(=O)[C@@H]4[C@@]5(C)CC[C@H](OC(=O)[C@@H](N)CCC(=O)O)C(C)(C)[C@@H]5CC[C@]43C)[C@@H]2C1 | 18.9 | < 0.19 | > 100 | – |
| COC(=O)[C@@]1(C)CC[C@]2(C)CC[C@]3(C)C(=CC(=O)[C@@H]4[C@@]5(C)CC[C@H](OC(=O)[C@@H](C)N)C(C)(C)[C@@H]5CC[C@]43C)[C@@H]2C1 | 17.7 | < 0.18 | > 100 | – |
| COC(=O)[C@@]1(C)CC[C@]2(C)CC[C@]3(C)C(=CC(=O)[C@@H]4[C@@]5(C)CC[C@H](OC(=O)[C@@H](N)C(C)C)C(C)(C)[C@@H]5CC[C@]43C)[C@@H]2C1 | – | – | – | Insoluble |
| CC[C@H](C)[C@H](N)C(=O)O[C@H]1CC[C@]2(C)[C@H]3C(=O)C=C4[C@@H]5C[C@@](C)(C(=O)OC)CC[C@]5(C)CC[C@@]4(C)[C@]3(C)CC[C@H]2C1(C)C | – | – | – | Insoluble |
| CC(C)(C)OC(=O)NCCCNC(=O)[C@@]1(C)CC[C@]2(C)CC[C@]3(C)C(=CC(=O)[C@@H]4[C@@]5(C)CC[C@H](O)C(C)(C)[C@@H]5CC[C@]43C)[C@@H]2C1 | > 10 | – | > 10 | – |
| CCOC(=O)[C@@]1(C)CC[C@]2(C)CC[C@]3(C)C(=CC(=O)[C@@H]4[C@@]5(C)CC[C@H](OC(=O)[C@H](N)Cc6c[nH]c7ccccc67)C(C)(C)[C@@H]5CC[C@]43C)[C@@H]2C1 | 11.7 | < 0.12 | > 100 | – |
| CC1(C)[C@@H](O)CC[C@]2(C)[C@H]3C(=O)C=C4[C@@H]5C[C@@](C)(C(=O)OCCBr)CC[C@]5(C)CC[C@@]4(C)[C@]3(C)CC[C@@H]12 | 23.8 | < 0.24 | > 100 | – |
| COC(=O)CC[C@H](N)C(=O)O[C@H]1CC[C@]2(C)[C@H]3C(=O)C=C4[C@@H]5C[C@@](C)(C(=O)OC)CC[C@]5(C)CC[C@@]4(C)[C@]3(C)CC[C@H]2C1(C)C | – | – | – | Insoluble |
| CC1(C)[C@@H](O)CC[C@]2(C)[C@H]3C(=O)C=C4[C@@H]5C[C@@](C)(C(=O)O)CC[C@]5(C)CC[C@@]4(C)[C@]3(C)CC[C@@H]12 [ENOXOLONE] | > 100 | – | > 100 | – |
| COC(=O)[C@@]1(C)CC[C@]2(C)CC[C@]3(C)C(=CC(=O)[C@@H]4[C@@]5(C)CC[C@H](OC(=O)[C@H](C)N)C(C)(C)[C@@H]5CC[C@]43C)[C@@H]2C1 [listing 2 of 2 here] | 20.8 | – | > 100 | – |
| COC(=O)[C@@]1(C)CC[C@]2(C)CC[C@]3(C)C(=CC(=O)[C@@H]4[C@@]5(C)CC[C@H](OC(=O)[C@@H](N)CCCCN)C(C)(C)[C@@H]5CC[C@]43C)[C@@H]2C1 | 20 | < 0.2 | > 100 | – |
| CC1(C)[C@@H](O)CC[C@]2(C)[C@H]3C(=O)C=C4[C@@H]5C[C@@](C)(C(=O)OC/C=C/CBr)CC[C@]5(C)CC[C@@]4(C)[C@]3(C)CC[C@@H]12 | 29.6 | < 0.74 | > 40 | – |
| CCOC(=O)[C@@]1(C)CC[C@]2(C)CC[C@]3(C)C(=CC(=O)[C@@H]4[C@@]5(C)CC[C@H](OC(=O)[C@@H](N)Cc6ccccc6)C(C)(C)[C@@H]5CC[C@]43C)[C@@H]2C1 | 13.7 | < 0.14 | > 100 | – |
| COC(=O)[C@@]1(C)CC[C@]2(C)CC[C@]3(C)C(=CC(=O)[C@@H]4[C@@]5(C)CC[C@H](OC(=O)CN)C(C)(C)[C@@H]5CC[C@]43C)[C@@H]2C1 | 19.8 | < 0.2 | > 100 | – |
| COC(=O)[C@@]1(C)CC[C@]2(C)CC[C@]3(C)C(=CC(=O)[C@@H]4[C@@]5(C)CC[C@H](OC(=O)[C@@H]6CCCN6)C(C)(C)[C@@H]5CC[C@]43C)[C@@H]2C1 | 23.5 | < 0.24 | > 100 | – |
| CCOC(=O)[C@@]1(C)CC[C@]2(C)CC[C@]3(C)C(=CC(=O)[C@@H]4[C@@]5(C)CC[C@H](OC(=O)[C@H](Cc6ccccc6)NC(=O)OC(C)(C)C)C(C)(C)[C@@H]5CC[C@]43C)[C@@H]2C1 | > 2 | – | > 2 | – |
| CC1(C)[C@@H](O)CC[C@]2(C)[C@H]3C(=O)C=C4[C@@H]5C[C@@](C)(C(=O)NCCCCCN)CC[C@]5(C)CC[C@@]4(C)[C@]3(C)CC[C@@H]12 | > 100 | – | > 100 | – |
| COC(=O)[C@@]1(C)CC[C@]2(C)CC[C@]3(C)C(=CC(=O)[C@@H]4[C@@]5(C)CC[C@H](OC(=O)[C@@H](N)Cc6ccccc6)C(C)(C)[C@@H]5CC[C@]43C)[C@@H]2C1 | 20.7 | < 0.21 | > 100 | – |
| C=CCCOC(=O)[C@@]1(C)CC[C@]2(C)CC[C@]3(C)C(=CC(=O)[C@@H]4[C@@]5(C)CC[C@H](O)C(C)(C)[C@@H]5CC[C@]43C)[C@@H]2C1 | 14.9 | < 0.15 | > 100 | – |
| CC1(C)[C@@H](O)CC[C@]2(C)[C@H]3C(=O)C=C4[C@@H]5C[C@@](C)(C(=O)O/C(=N\C6CCCCC6)NC6CCCCC6)CC[C@]5(C)CC[C@@]4(C)[C@]3(C)CC[C@@H]12 | > 10 | – | > 10 | – |
| CC1(C)[C@@H](O)CC[C@]2(C)[C@H]3C(=O)C=C4[C@@H]5C[C@@](C)(C(=O)NCCN)CC[C@]5(C)CC[C@@]4(C)[C@]3(C)CC[C@@H]12 | > 100 | – | > 100 | – |
| CC1(C)[C@@H](OC(=O)CN)CC[C@]2(C)[C@H]3C(=O)C=C4[C@@H]5C[C@@](C)(C(=O)O)CC[C@]5(C)CC[C@@]4(C)[C@]3(C)CC[C@@H]12 | > 100 | – | > 100 | – |
| COC(=O)[C@@]1(C)CC[C@]2(C)CC[C@]3(C)C(=CC(=O)[C@@H]4[C@@]5(C)CC[C@H](OC(=O)[C@@H](N)CSCc6ccccc6)C(C)(C)[C@@H]5CC[C@]43C)[C@@H]2C1 | 40.6 | < 0.41 | > 100 | – |
| CC1(C)[C@@H](O)CC[C@]2(C)[C@H]3C(=O)C=C4[C@@H]5C[C@@](C)(C(=O)NCCCCN)CC[C@]5(C)CC[C@@]4(C)[C@]3(C)CC[C@@H]12 | 41.8 | 0.56 | 74.3 | – |
| C[C@H](N)C(=O)O[C@H]1CC[C@]2(C)[C@H]3C(=O)C=C4[C@@H]5C[C@@](C)(C(=O)O)CC[C@]5(C)CC[C@@]4(C)[C@]3(C)CC[C@H]2C1(C)C | 24 | < 0.24 | > 100 | – |
